Results from different studies.
Each line is one published result; the experiments were not run side by side.
Target: Rhodopsin kinase GRK7 (GRK7, Homo sapiens, UniProt Q8WTQ7)
Residues used in one study (Q8WTQ7 1-553): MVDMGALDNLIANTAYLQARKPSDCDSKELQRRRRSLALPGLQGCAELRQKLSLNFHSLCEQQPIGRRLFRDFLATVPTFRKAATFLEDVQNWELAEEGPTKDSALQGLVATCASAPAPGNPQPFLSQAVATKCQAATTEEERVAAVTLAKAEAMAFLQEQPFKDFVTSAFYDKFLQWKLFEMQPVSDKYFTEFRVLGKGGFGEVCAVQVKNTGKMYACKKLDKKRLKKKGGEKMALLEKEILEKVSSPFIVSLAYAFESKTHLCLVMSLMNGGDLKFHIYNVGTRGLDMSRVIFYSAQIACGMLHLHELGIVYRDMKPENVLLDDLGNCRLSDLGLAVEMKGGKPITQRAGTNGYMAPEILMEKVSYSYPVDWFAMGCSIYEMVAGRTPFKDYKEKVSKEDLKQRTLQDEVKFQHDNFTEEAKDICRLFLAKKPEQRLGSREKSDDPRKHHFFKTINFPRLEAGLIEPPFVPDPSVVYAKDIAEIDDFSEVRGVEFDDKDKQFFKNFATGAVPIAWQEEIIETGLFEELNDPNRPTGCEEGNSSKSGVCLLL

SMILES	test	conditions	remaining binding
O=C(Nc1c[nH]nc1C(=O)NC1CCNCC1)c1cc(F)cc(F)c1	binding, competition with immobilised ligand	1 µM	84%
Cc1cnc(Nc2ccc(C(=O)N3CCC(N4CCCC4)CC3)cc2)nc1-c1cc2ccccc2s1	binding, competition with immobilised ligand	1 µM	29%
NS(=O)(=O)c1cc(NC(=O)Cc2ccccc2)ccc1Oc1cccc(Cl)c1	cell-free assay, competition with immobilised ligand	1 µM	77%
CN(C)c1ncc(F)c(-c2cnn3ncccc23)n1	binding	1 µM	100%
O=C(NCCCN1CCOCC1)c1ccc(Nc2ncc(Cl)c(-c3ccc(Cl)s3)n2)cc1	binding, competition with immobilised ligand	1 µM	90%
CN(C)CC#Cc1ccc(OCCCc2sc(N3CCc4cccc(C(=O)Nc5nc6ccccc6s5)c4C3)nc2C(=O)O)c(F)c1	cell-free assay, competition with immobilised ligand	1 µM	97%
F[C@@H]1CCN(c2nccc(-c3cnn4ncccc34)n2)C1	binding	1 µM	100%
C[C@H](c1ccc(F)cc1)N(Cc1cccc(C(=O)O)c1)C(=O)c1cnc2ccccc2c1	cell-free assay, competition with immobilised ligand	1 µM	100%
Cc1cnn2ncc(-c3ccnc(N(C)C)n3)c2c1	binding	1 µM	84%
O=C(NCc1ncc(C(F)(F)F)cc1Cl)c1ccc2c(c1)C1(CCS(=O)(=O)CC1)[C@H](C1CC1)N2S(=O)(=O)c1ccc(F)cc1	cell-free assay, competition with immobilised ligand	1 µM	80%
CNC(=O)[C@@H]1CC[C@@H](n2c(-c3ccc4cnccc4c3)nc3ccc(C(=O)NCc4cccc(C(N)=O)c4)cc32)C1	binding, competition with immobilised ligand	1 µM	100%
c1cnn2ncc(-c3ccnc(N4CCC45COC5)n3)c2c1	binding	1 µM	66%
c1cncc(-c2cccc(Nc3nccc(NC4CCCCC4)n3)c2)c1	binding, competition with immobilised ligand	10 µM	16%
CN(c1nccc(-c2cnn3ncccc23)n1)C1CC1	binding	1 µM	100%
COc1cnc(Nc2cccc(S(N)(=O)=O)c2)nc1N1CCN(c2ccccc2)C(=O)C1	binding, competition with immobilised ligand	1 µM	61%
O=C(c1ccc(Nc2nccc(-c3cc4ccccc4s3)n2)cc1)N1CCC(N2CCCC2)CC1	binding, competition with immobilised ligand	1 µM	79%
Nc1ncc2c(n1)-c1c([nH]c3ccc(C#CC4CC4)cc13)CCCC2	binding, competition with immobilised ligand	1 µM	93%
N[C@@H]1CCN(c2nccc(-c3cnn4ncccc34)n2)C1	binding	1 µM	100%
O=S(=O)(NC1CCC(c2cc(F)ccc2F)(S(=O)(=O)c2ccc(Cl)cc2)CC1)C(F)(F)F (stereo not shown)	cell-free assay, competition with immobilised ligand	1 µM	100%
COc1ccnn2ncc(-c3ccnc(N(C)C)n3)c12	binding	1 µM	94%
O=C(Nc1ccc(Oc2ccc(F)cc2)cc1)N1CCc2ncccc2[C@H]1c1ccc(F)cc1	cell-free assay, competition with immobilised ligand	1 µM	100%
FC(F)(F)Oc1cccc(-c2cnc3ccc(-c4ccncc4)nn23)c1	cell-free assay, competition with immobilised ligand	5 µM	24%
